For assay [1], the system named is A549. As to the kind of experiment: Cytotoxicity against human A549 cells after 24 hrs by MTS assay. The class given is functional, cell-based. The method, boiled down: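 A549 cells seeded at 10³ cells/well, allowed to attach 24 h, then exposed to drug prepared in medium at 1, 10 or 100 µM for 24 h. MTS/PES reagent added, 1 h at 37 °C, absorbance read at 490 nm. Quintuplicate wells; viability expressed as percentage of control.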

A further assay has as its target Tubulin (Sus scrofa) (UniProt P02554+P02550). As to the kind of experiment: Inhibition of pig brain tubulin polymerization at 10 uM. The method, boiled down: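 Tubulin purified from porcine brain by three warm-cold cycles plus anion-exchange to remove MAPs. Tubulin at 2.7 mg/ml was preincubated with drug (final 10 µM, 0.2% DMSO) in GTP-free K-Pipes pH 6.9 buffer with 10% glycerol, 15 min at 37 °C. Then 1 mM GTP was added and the mix held 30 min at 37 °C. Polymer and soluble fractions were separated at 30,000g and run on SDS-PAGE with Coomassie staining; densitometry; unpaired t-test.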

For assay [2], the system named is A549. Nature of the assay: Cell cycle arrest in human A549 cells assessed as accumulation at G2/M phase at 10 uM at 24 hrs. The class given is functional. The method, boiled down: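 A549 human lung carcinoma cells were grown in E-MEM with 10% FBS, 2 mM L-glutamine, penicillin and non-essential amino acids at 37 °C, 5% CO2. Cells were seeded at 10⁵–2·10⁵ per well, attached 24 h, then drug-treated (DMSO vehicle control) for 24 h at 37 °C. They were harvested by trypsin, stained for DNA with the CycleTEST PLUS kit, and analysed by flow cytometry for G2/M fraction.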

The subject of assay [3] is A549. As to the kind of experiment: Cytotoxicity against human A549 cells at 10 uM after 24 hrs […]. The class given is functional, cell-based.

Activity calls are given as the source filed them. The rule behind the calls is not given here.

Tubulin (Sus scrofa), sequence (P02550 whole entry, looked up): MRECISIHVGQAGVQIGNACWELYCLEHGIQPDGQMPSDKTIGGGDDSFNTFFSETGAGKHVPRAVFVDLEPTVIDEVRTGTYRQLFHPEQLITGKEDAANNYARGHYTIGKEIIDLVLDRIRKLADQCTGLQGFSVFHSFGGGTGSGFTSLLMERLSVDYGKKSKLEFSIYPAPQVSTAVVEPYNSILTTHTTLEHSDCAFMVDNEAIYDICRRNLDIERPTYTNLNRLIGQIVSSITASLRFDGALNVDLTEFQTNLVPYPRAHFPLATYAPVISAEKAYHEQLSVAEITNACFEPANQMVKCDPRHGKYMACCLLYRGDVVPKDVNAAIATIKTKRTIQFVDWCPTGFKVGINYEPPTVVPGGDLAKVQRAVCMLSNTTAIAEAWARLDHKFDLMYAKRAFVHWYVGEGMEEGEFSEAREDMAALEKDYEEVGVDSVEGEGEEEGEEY
Tubulin (Sus scrofa), sequence (P02554 whole entry, looked up): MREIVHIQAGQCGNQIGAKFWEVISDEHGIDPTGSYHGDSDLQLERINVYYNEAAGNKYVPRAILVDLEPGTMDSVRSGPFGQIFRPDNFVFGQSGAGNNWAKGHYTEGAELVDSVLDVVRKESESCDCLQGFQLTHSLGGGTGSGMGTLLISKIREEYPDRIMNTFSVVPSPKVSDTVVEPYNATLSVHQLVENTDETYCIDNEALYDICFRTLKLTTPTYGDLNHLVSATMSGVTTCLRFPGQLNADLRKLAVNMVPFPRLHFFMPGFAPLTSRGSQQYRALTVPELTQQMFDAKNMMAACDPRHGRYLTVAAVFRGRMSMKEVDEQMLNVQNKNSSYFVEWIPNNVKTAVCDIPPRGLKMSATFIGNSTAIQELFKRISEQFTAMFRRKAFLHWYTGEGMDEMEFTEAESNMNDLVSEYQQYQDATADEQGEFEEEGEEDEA

As for `CC[C@]12C=CCN3CC[C@@]4(c5ccc(OC)cc5N(C)[C@H]4[C@@](O)(C(=O)OC)[C@@H]1OC(=O)CCC(=O)OC1C[C@@]4(O)[C@@H](OC(=O)c5ccccc5)[C@@H]5[C@]6(OC(C)=O)CO[C@@H]6C[C@H](O[Si](CC)(CC)CC)[C@@]5(C)C(=O)[C@H](OC(C)=O)C(=C1C)C4(C)C)[C@@H]32` (some centres not stated), the result in the assay on A549 [1] was Active. With `CC[C@]12C=CCN3CC[C@@]4(c5ccc(OC)cc5N(C)[C@H]4[C@@](O)(C(=O)OC)[C@@H]1OC(=O)CCC(=O)O[C@H]1c4cc5c(cc4[C@@H](c4cc(OC)c(OC)c(OC)c4)[C@H]4C(=O)OC[C@@H]41)OCO5)[C@@H]32`, the outcome in the assay with A549 [1] was Active. As to `CC[C@]12C=CCN3CC[C@@]4(c5ccc(OC)cc5N(C)[C@H]4[C@@](O)(C(=O)OC)[C@@H]1OC(=O)CCCCCCCCC(=O)OC1C[C@@]4(O)[C@@H](OC(=O)c5ccccc5)[C@@H]5[C@]6(OC(C)=O)CO[C@@H]6C[C@H](O[Si](CC)(CC)CC)[C@@]5(C)C(=O)[C@H](OC(C)=O)C(=C1C)C4(C)C)[C@@H]32` (some centres not stated), the result at Tubulin (Sus scrofa) and with A549 [1] was Active. Consider `CC[C@]12C=CCN3CC[C@@]4(c5ccc(OC)cc5N(C)[C@H]4[C@@](O)(C(=O)OC)[C@@H]1OC(=O)CCCCCCCCC(=O)O[C@H]1c4cc5c(cc4[C@@H](c4cc(OC)c(OC)c(OC)c4)[C@H]4C(=O)OC[C@@H]41)OCO5)[C@@H]32`, for which the outcome with A549 [1] was Active. `CC[C@]12C=CCN3CC[C@@]4(c5ccc(OC)cc5N(C)[C@H]4[C@@](O)(C(=O)OC)[C@@H]1OC(=O)CCC(=O)N[C@H]1CCc4cc(OC)c(OC)c(OC)c4-c4ccc(SC)c(=O)cc41)[C@@H]32`: the Activity with A549 [2] amounted to 74%. Also, the result at Tubulin (Sus scrofa) and in the assay on A549 [1] was Active.

Turning to `CC[C@]12C=CCN3CC[C@@]4(c5ccc(OC)cc5N(C)[C@H]4[C@@](O)(C(=O)OC)[C@@H]1OC(=O)CCCCCCCCC(=O)N[C@H]1CCc4cc(OC)c(OC)c(OC)c4-c4ccc(SC)c(=O)cc41)[C@@H]32`, in the assay on A549 [1], the outcome was Active. Consider `CCC1=C[C@H]2CN(C1)Cc1c([nH]c3ccccc13)[C@@](C(=O)OC)(c1cc3c(cc1OC)N(C)[C@H]1[C@@](O)(C(=O)OC)[C@H](OC(=O)CCC(=O)O[C@H]4c5cc6c(cc5[C@@H](c5cc(OC)c(OC)c(OC)c5)[C@H]5C(=O)OC[C@@H]54)OCO6)[C@]4(CC)C=CCN5CC[C@]31[C@@H]54)C2`, for which the outcome in the assay with A549 [3] and in the assay with A549 [1] was Active. `CCC1=C[C@H]2CN(C1)Cc1c([nH]c3ccccc13)[C@@](C(=O)OC)(c1cc3c(cc1OC)N(C)[C@H]1[C@@](O)(C(=O)OC)[C@H](OC(=O)CCC(=O)N[C@H]4CCc5cc(OC)c(OC)c(OC)c5-c5ccc(SC)c(=O)cc54)[C@]4(CC)C=CCN5CC[C@]31[C@@H]54)C2`: the result in the assay on A549 [1] was Active.
